The values that follow come from ChEMBL document CHEMBL1147081, “Structure of the deacetylase LpxC bound to the antibiotic CHIR-090: Time-dependent inhibition and specificity in ligand binding” (Proc Natl Acad Sci U S A, 2007).

Experiment [1] deals with UDP-3-O-acyl-N-acetylglucosamine deacetylase (Rhizobium leguminosarum bv. trifolii (strain WSM1325), UniProt C6ARS9, S214G/W206Q). As to the kind of experiment: Inhibition of Rhizobium leguminosarum LpxC W206Q/S214G mutant. The method in brief: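 Assays used 5 μM UDP-3-O-(R-3-hydroxymyristoyl)-N-acetylglucosamine substrate and varied inhibitor at constant 10% DMSO. An IC50 curve was fit to fractional activity (vi/vo), and Ki was derived with the Cheng–Prusoff relationship.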

Experiment [2] is described as follows: Inhibition of Rhizobium leguminosarum LpxC.
Experiment [3] deals with T1, UDP-3-O-acyl-N-acetylglucosamine deacetylase (Escherichia coli K-12, UniProt P0A725).
T1 sequence (P0A725 whole entry): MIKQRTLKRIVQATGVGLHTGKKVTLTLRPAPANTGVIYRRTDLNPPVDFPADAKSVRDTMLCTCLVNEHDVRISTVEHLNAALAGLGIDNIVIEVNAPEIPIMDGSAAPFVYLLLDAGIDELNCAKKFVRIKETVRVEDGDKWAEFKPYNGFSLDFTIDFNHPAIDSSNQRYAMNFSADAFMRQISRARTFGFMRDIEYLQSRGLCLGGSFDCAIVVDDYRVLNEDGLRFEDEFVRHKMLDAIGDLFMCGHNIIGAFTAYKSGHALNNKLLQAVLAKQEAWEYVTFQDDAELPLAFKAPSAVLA
As to the kind of experiment: Inhibition of Escherichia coli LpxC.

Experiment [4] has as its target UDP-3-O-acyl-N-acetylglucosamine deacetylase (Escherichia coli K-12, UniProt P0A725, G210S/Q202W). As to the kind of experiment: Inhibition of Escherichia coli LpxC Q202W/G210S mutant.

Sequence of UDP-3-O-acyl-N-acetylglucosamine deacetylase (Escherichia coli K-12, UniProt P0A725, G210S/Q202W) (P0A725 whole entry Q202W/G210S): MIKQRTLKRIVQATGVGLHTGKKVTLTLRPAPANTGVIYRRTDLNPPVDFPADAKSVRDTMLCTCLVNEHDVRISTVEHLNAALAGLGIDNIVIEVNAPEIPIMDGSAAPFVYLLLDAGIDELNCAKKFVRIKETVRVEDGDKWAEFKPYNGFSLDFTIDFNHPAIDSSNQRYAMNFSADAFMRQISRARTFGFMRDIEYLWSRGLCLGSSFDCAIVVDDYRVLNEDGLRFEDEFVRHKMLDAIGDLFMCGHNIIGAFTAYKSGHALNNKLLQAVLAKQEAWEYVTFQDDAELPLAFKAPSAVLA
Sequence of UDP-3-O-acyl-N-acetylglucosamine deacetylase (Rhizobium leguminosarum bv. trifolii (strain WSM1325), UniProt C6ARS9, S214G/W206Q) (C6ARS9 as listed by the source W206Q/S214G): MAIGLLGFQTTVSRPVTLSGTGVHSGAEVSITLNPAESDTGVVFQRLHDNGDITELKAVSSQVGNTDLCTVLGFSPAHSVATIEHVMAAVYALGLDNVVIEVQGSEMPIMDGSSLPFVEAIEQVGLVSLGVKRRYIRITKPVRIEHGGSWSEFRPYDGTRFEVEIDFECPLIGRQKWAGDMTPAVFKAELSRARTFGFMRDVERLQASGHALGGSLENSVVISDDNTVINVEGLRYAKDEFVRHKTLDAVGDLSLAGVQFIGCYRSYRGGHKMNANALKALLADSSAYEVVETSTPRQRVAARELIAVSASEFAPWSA

With `CCCc1cc(C2=N[C@@H](C(=O)NO)CO2)cc(OC)c1OC`, the Ki (as a rule, the equilibrium dissociation constant of an inhibitor or competing ligand from its target) came out at 110000 nM in experiment [1], 380000 nM in experiment [2], 53 nM in experiment [3] and 340 nM in experiment [4].

On to `O=C(NO)[C@@H](Cc1ccc2ccccc2c1)NS(=O)(=O)c1ccc2ccccc2c1`, for which the Ki came to 700 nM in experiment [1], 5800 nM in experiment [2], 69 nM in experiment [3] and 86 nM in experiment [4].
